Measured values from different studies.
Protocols differ between the studies behind these lines.
Target: Serine/threonine-protein kinase Sgk1 (SGK1, Homo sapiens, UniProt O00141)
Sequence (O00141 1-431, as in one of the studies): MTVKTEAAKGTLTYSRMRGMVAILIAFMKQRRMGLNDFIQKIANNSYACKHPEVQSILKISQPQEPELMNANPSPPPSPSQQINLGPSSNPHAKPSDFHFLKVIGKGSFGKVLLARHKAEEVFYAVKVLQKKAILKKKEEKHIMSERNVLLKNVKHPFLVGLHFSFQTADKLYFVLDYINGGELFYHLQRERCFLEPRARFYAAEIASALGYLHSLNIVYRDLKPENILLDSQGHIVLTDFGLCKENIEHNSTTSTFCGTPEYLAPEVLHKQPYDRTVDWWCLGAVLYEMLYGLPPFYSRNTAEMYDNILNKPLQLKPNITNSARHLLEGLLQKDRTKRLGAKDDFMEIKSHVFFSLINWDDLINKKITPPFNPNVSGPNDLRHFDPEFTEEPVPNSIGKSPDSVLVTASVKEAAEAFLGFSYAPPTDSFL

| SMILES | read-out | mode | technique | concentration | quantity | value |
| --- | --- | --- | --- | --- | --- | --- |
| COc1cc(Nc2cnc(C#N)c(O[C@H](C)CN(C)C)n2)ncc1-c1cnn(C)c1 | enzyme activity | inhibitor | radiometric | 10 µM | remaining activity | 22% |
| COc1cc2ncnc(Nc3ccc(Oc4ccccc4)c(C)c3C)c2cc1OC | enzyme activity | inhibitor | – | 1 µM | inhibition | 0% |
| O=C(O)c1cc(-c2ccc(C3CCNCC3)cc2)c2ccc(-c3ccc(C(F)(F)F)cc3)cc2c1 | cell-free assay | – | competition with immobilised ligand | 1 µM | remaining binding | 100% |
| Cc1ccc(C(=O)Nc2ccc(CN3CCN(C)CC3)c(C(F)(F)F)c2)cc1C#Cc1cnc2cccnn12 | enzyme activity | inhibitor | – | 23.5 nM | remaining activity | 94% |
| FC(F)(F)Oc1cccc(-c2cnc3ccc(-c4ccncc4)nn23)c1 | enzyme activity | inhibitor | radiometric | 1 µM | activity vs control | 103% |
| CC(C)(C)c1nc2c(s1)c1nc(N)ncc1c1ccc(NS(=O)(=O)c3c(F)cccc3F)c(F)c12 | enzyme activity | inhibitor | radiometric | 1 µM | remaining activity | 87% |
| Nc1nc(Nc2ccccc2)sc1C(=O)c1c(F)cccc1F | enzyme activity | inhibitor | – | 10 µM | remaining activity | 98% |
| CN(C)C1CCN(CC#Cc2nn(C3CCCC3)c3nc(NCc4ccccc4)ncc23)C1 (centres unmarked) | enzyme activity | inhibitor | FRET | 0.1 µM | inhibition | 6% |
| C[C@@H]1CN(c2cc(-c3n[nH]c4ccc(OC5(C)CC5)cc34)ncn2)C[C@H](C)O1 | cell-free assay | – | competition with immobilised ligand | 0.1 µM | remaining binding | 89% |
| CNC(=O)c1cc(Oc2ccc(NC(=O)Nc3ccc(Cl)c(C(F)(F)F)c3)cc2)ccn1 | enzyme activity | inhibitor | – | 0.3 µM | inhibition | -15% |
| CC(=O)C1=C(C)N(c2cccc(C(F)(F)F)c2)C(=O)N[C@@H]1c1ccc(C#N)nc1 | cell-free assay | – | competition with immobilised ligand | 1 µM | remaining binding | 100% |
| CCCOc1ccc(OC)c(F)c1C(=O)c1ccc(C(=O)N[C@@H]2CNC[C@H]2NC(=O)c2ccc3[nH]ncc3c2)cc1 | enzyme activity | inhibitor | – | 0.75 µM | remaining activity | 34% |
| O=C(N1CCS(=O)(=O)CC1)N1C[C@H](c2ccc(OC(F)(F)F)cc2)C[C@H](c2nc(C3CC3)no2)C1 | cell-free assay | – | competition with immobilised ligand | 1 µM | remaining binding | 91% |
| Cn1c(=O)n(-c2ccc(C(C)(C)C#N)cc2)c2c3cc(-c4cnc5ccccc5c4)ccc3ncc21 | enzyme activity | inhibitor | – | 10 µM | remaining activity | 98% |
| O=C(O)[C@H]1[C@H](Cn2nnc3ccccc3c2=O)CC[C@@H]1C(=O)c1ccc(OCCC2CCOCC2)cc1 | cell-free assay | – | competition with immobilised ligand | 1 µM | remaining binding | 100% |
| Fc1cccc(-n2cnc3c(NCc4nc5c(F)c(F)ccc5[nH]4)nc(N4CCOCC4)nc32)c1 | binding | – | competition with immobilised ligand | 10 µM | binding vs control | 24% |
| COc1cc(-c2cn(C3CCc4ccccc4N(CC(F)(F)F)C3=O)nn2)ccc1-n1ccc(C)n1 (centres unmarked) | cell-free assay | – | competition with immobilised ligand | 1 µM | remaining binding | 88% |
| CC[C@H](CO)Nc1nc(NCc2ccccc2)c2ncn(C(C)C)c2n1 | cell-free assay | – | – | 0.5 µM | remaining signal | 120% |
| COc1cc(/C=C/C(=O)CC(=O)/C=C/c2ccc(O)c(OC)c2)ccc1O | enzyme activity | inhibitor | – | 1 µM | activity vs control | 82% |
| Cc1ccc(Nc2nccc(N(C)c3ccc4c(C)n(C)nc4c3)n2)cc1S(N)(=O)=O | enzyme activity | inhibitor | – | 0.3 µM | inhibition | -14% |
